Measurements published in ChEMBL document CHEMBL1125197, “Studies on uricosuric diuretics. 4. Three-dimensional structure-activity relationships and receptor mapping of (aryloxy)acetic acid diuretics” (1991).

Tested on: Rattus norvegicus
Test: Diuretic activity after peroral administration of 100 mg/Kg in rats
Format: functional, Urine
In short: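 Seven-week-old Wistar–Imamichi rats, fasted 24 h, in groups of five matched for urine output; forced urination before dosing. Oral dose of 100 mg/kg, suspended in physiological saline with 3% gum arabic at 25 mL/kg. Controls received vehicle alone. Animals kept fasted in separate metabolic cages, with urine collected for 6 h. Urine volume expressed as % of control (100%).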

SMILES: C[C@]1(c2ccccc2)Cc2cc(OCC(=O)O)c(Cl)c(Cl)c2C1=O
- Relative activity: 350%

SMILES: O=C(O)COc1ccc(C(=O)c2cccs2)c(Cl)c1Cl [TICRYNAFEN]
- Relative activity: 160%

SMILES: O=C(O)C1Cc2cc3c(-c4ccccc4)noc3c(Cl)c2O1 (stereo not drawn)
- Relative activity: 300%

SMILES: O=C(O)C1Oc2c(Cl)cc3c(-c4ccccc4)noc3c2O1 (stereo not drawn)
- Relative activity: 160%

SMILES: O=C(c1cccs1)c1cc2c(c(Cl)c1Cl)OC(C(=O)O)C2 (racemic)
- Relative activity: 350%

SMILES: O=C(O)COc1ccc2c(-c3ccccc3F)noc2c1Cl
- Relative activity: 250%

SMILES: O=C(O)COc1cc2oc3ccccc3c(=O)c2cc1Cl
- Relative activity: 200%

SMILES: O=C(O)C1Oc2cc3c(-c4ccccc4)noc3c(Cl)c2O1 (stereo not drawn)
- Relative activity: 450%

SMILES: O=C(O)C1Cc2c(c(Cl)c(Cl)c3nc(-c4ccccc4)oc23)O1 (stereo not drawn)
- Relative activity: 450%

SMILES: O=C(O)COc1cc2c(=O)c3ccccc3oc2cc1Cl
- Relative activity: 200%

SMILES: O=C(c1cccs1)c1cc2c(c(Cl)c1Cl)O[C@H](C(=O)O)C2
- Relative activity: 400%

SMILES: O=C(O)C1Cc2c(c(Cl)cc3c(=O)c4ccccc4oc23)O1 (stereo not drawn)
- Relative activity: 300%

SMILES: O=C(O)C1Cc2cc(-c3noc4ccccc34)c(Cl)c(Cl)c2O1 (stereo not drawn)
- Relative activity: 300%

SMILES: O=C(c1cccs1)c1cc2c(c(Cl)c1Cl)O[C@@H](C(=O)O)C2
- Relative activity: <100%

SMILES: CC1(c2ccccc2)Cc2cc(OCC(=O)O)c(Cl)c(Cl)c2C1=O (racemic) [INDACRINONE]
- Relative activity: 300%

SMILES: C[C@@]1(c2ccccc2)Cc2cc(OCC(=O)O)c(Cl)c(Cl)c2C1=O
- Relative activity: 200%

SMILES: O=C(O)C1Cc2c(c(Cl)cc3c(-c4ccccc4)noc23)O1 (stereo not drawn)
- Relative activity: 120%

SMILES: O=C(O)C1Cc2cc3c(=O)c4ccccc4oc3c(Cl)c2O1 (stereo not drawn)
- Relative activity: 200%
